Results published in PMC9720522 (Food Chemistry: X, 2022).
≈ marks a conversion by molar mass, not a printed value.

Key:
mAb against AZN (35D1D2) = test: indirect competitive ELISA; format: binding, mouse; conditions: ic-ELISA; for Cross-reactivity: CR = IC50 of AZN / IC50 of related analyte × 100; for IC50: coating antigen 0.23 and mAb 0.38 µg/mL
anti-AZN mAb = test: indirect ICA; format: binding, mouse; conditions: pork extract; strip reader standard curve
In short: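 AZN standard spiked into treated pork samples at 8, 4, 2, 1, 0.5, 0.25 and 0 ng/g. A set amount of mAb is added to the sample well and held 5 min at room temperature before strip insertion. The T line is AZL-SA-OVA, the C line mouse IgG, and the conjugate pad AuNP-goat anti-mouse IgG.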

Structure (SMILES)	Cross-reactivity (mAb against AZN (35D1D2)) [%]	IC50 (mAb against AZN (35D1D2))	IC50, indirect ICA (anti-AZN mAb) [ng/g]
O=C(CCCN1CCN(c2ccccn2)CC1)c1ccc(F)cc1 [AZN, Azaperone]	100	0.35 ng/mL (≈ 1.07 nM)	0.74
CC(C)NCC(O)COc1cccc2[nH]c3ccccc3c12 (stereo not drawn) [CAR, carazolol]	<0.035	˃1000 ng/mL	–
CN(C)CCCN1c2ccccc2Sc2ccc(Cl)cc21 [CHL, Chlorpromazine]	<0.035	˃1000 ng/mL	–
O=C(CCCN1CC=C(n2c(=O)[nH]c3ccccc32)CC1)c1ccc(F)cc1 [DRO, Droperidol]	<0.035	˃1000 ng/mL	–
O=C(CCCN1CCC(O)(c2ccc(Cl)cc2)CC1)c1ccc(F)cc1 [HAL, haloperidol]	<0.035	–	–
Cc1cccc(C)c1N=C1NCCCS1 [XYL, xylazine]	<0.035	˃1000 ng/mL	–
